The IC50 is the concentration needed to halve the response being measured. Usually logD stands for lipophilicity at a set pH, counting ionised and neutral species. High values mean higher lipophilicity, low ones lower lipophilicity. Usually solubility stands for the concentration that dissolves in the medium under given conditions. What is called AUC is concentration integrated over time. The low end stands for less exposure, the high end for more exposure. Broadly, the half-life is the time in which the quantity being followed falls by half. High values mean slow loss, low ones fast loss. A word on the bioavailability: it is the share of a dose that reaches the circulation, judged against a reference dose that is usually intravenous. A low value points to poor availability.

The values that follow come from ChEMBL document CHEMBL2046289, “Novel 2-(2-(benzylthio)-1H-benzo[d]imidazol-1-yl)acetic acids: discovery and hit-to-lead evolution of a selective CRTh2 receptor antagonist chemotype” (Bioorg Med Chem Lett, 2012).

The target in data set [1] is T1, Prostaglandin D2 receptor 2 (Homo sapiens, UniProt Q9Y5Y4).
T1 sequence (Q9Y5Y4 whole entry): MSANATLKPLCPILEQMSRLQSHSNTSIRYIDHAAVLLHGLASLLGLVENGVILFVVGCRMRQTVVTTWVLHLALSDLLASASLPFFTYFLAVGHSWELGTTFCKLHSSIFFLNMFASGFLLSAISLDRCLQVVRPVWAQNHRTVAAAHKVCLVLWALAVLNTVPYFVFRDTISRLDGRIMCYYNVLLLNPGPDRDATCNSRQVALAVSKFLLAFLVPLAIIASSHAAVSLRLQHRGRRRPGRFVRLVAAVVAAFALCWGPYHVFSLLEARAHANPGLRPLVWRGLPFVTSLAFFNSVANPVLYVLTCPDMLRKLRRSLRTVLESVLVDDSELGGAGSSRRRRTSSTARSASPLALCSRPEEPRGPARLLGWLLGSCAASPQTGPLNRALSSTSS
Briefly: Displacement of [3H]-PGD2 from human CRTh2 receptor expressed in HEK293 cells. In kind it is cell-based. For orientation: Displacement assays read how much labelled ligand stays bound in the presence of the test substance.

Data set [2] has as its target T1, Prostaglandin D2 receptor 2. Briefly: Antagonist activity at human CRTh2 receptor expressed in HEK293 cells assessed as inhibition of PGD2-induced calcium flux by FLIPR assay. The class given is functional, cell-based.
Data set [3] shares this target. The experiment in a line: Displacement of [3H]-PGD2 from human CRTh2 receptor expressed in HEK293 cells in presence of 0.5% human serum albumin. The class given is cell-based.
In data set [4] the target is T2, Prostaglandin D2 receptor (Homo sapiens, UniProt Q13258).
T2 sequence (Q13258 whole entry): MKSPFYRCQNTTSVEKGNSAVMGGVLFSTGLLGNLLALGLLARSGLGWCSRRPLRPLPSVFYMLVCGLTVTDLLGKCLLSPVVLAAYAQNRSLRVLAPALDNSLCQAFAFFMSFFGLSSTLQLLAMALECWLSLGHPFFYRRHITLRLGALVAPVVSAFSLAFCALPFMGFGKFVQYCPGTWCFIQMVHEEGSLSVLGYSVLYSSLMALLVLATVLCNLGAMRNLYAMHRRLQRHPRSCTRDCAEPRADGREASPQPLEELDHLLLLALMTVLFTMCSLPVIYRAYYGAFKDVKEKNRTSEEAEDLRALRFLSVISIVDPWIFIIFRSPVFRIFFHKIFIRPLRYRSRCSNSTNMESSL
The experiment in a line: Displacement of [3H]-PGD2 from human DP1 receptor expressed in CHO cells. The class given is cell-based.

Another data set concerns the target T3, Thromboxane A2 receptor (Homo sapiens, UniProt P21731).
T3 sequence (P21731 whole entry): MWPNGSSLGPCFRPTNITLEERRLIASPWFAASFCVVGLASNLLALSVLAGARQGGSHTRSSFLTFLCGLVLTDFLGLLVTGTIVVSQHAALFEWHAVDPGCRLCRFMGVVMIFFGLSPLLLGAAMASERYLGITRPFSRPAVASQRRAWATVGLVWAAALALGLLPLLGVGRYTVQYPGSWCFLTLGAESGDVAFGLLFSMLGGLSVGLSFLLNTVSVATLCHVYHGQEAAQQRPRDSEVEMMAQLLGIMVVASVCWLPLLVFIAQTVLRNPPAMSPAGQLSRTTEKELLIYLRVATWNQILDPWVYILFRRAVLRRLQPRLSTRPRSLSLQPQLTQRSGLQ
The experiment in a line: Antagonist activity at human TP receptor by FLIPR assay. In kind it is functional.

The nature of data set [5]: Lipophilicity, log D of the compound at pH 7.4. In kind it is physicochemical. Conditions: buffer.
Data set [6] is described as follows: Solubility of the compound in 0.1 M HCl. The class given is physicochemical. Particulars: buffer.
The nature of data set [7]: Solubility of the compound in phosphate buffer at pH 7. In kind it is physicochemical.
Data set [8] can be described thus: Solubility of the compound in Tris buffer at pH 9. In kind it is physicochemical.
The nature of data set [9]: Stability of the compound in simulated gastric fluid assessed as compound remaining after 1 hr. In kind it is physicochemical. Particulars: read-out: Stability. A digest of the protocol:
(§1)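 Compound incubated in simulated gastric fluid for 1 h or simulated intestinal fluid for 4 h; unchanged parent recovered quantified by LC-MS, expressed as % parent remaining.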

Data set [10] can be described thus: Stability of the compound in simulated intestinal fluid assessed as compound remaining after 4 hrs. Particulars: read-out: Stability. The class given is physicochemical. In a few lines:
as §1

Data set [11] can be described thus: Metabolic stability of the compound in human plasma assessed as compound remaining after 4 hrs. In kind it is ADME, cell-free. Particulars: read-out: Stability.
The nature of data set [12]: Intrinsic clearance in rat liver microsomes assessed per mg protein. The class given is ADME, Microsome. Conditions: read-out: CLH. A general note: Liver microsomes are vesicles of endoplasmic reticulum, rich in cytochrome P450 enzymes.
Data set [13] can be described thus: Intrinsic clearance in human liver microsomes assessed per mg protein. In kind it is ADME, Microsome. Particulars: read-out: CLH.
A short description of data set [14]: Intrinsic clearance in rat hepatocytes assessed per 10^6 cells. Conditions: read-out: CLH. In kind it is ADME, cell-based, Hepatocyte.
The target in another data set is Cytochrome P450 2D6 (Homo sapiens, UniProt P10635). Briefly: Inhibition of CYP2D6. The class given is ADME.
Chain of Cytochrome P450 2D6 (P10635 whole entry): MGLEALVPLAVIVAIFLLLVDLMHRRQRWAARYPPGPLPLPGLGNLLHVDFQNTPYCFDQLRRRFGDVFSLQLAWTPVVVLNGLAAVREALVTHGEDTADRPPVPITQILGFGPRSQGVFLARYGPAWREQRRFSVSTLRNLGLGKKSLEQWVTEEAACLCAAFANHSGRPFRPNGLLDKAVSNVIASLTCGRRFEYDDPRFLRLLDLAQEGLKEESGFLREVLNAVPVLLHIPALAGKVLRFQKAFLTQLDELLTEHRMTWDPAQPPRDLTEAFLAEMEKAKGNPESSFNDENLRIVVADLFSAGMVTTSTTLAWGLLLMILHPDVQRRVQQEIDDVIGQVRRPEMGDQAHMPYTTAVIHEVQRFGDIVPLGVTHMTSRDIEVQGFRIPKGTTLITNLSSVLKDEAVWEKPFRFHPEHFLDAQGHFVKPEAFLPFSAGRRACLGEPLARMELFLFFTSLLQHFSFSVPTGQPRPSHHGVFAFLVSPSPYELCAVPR
Data set [15] has as its target T4, Cytochrome P450 3A4 (Homo sapiens, UniProt P08684). The experiment in a line: Inhibition of CYP3A4 using midazolam as substrate. In kind it is ADME.
For data set [16], the target named is T4, Cytochrome P450 3A4. The experiment in a line: Inhibition of CYP3A4 using testosterone as substrate. In kind it is ADME.
Another data set concerns the target Cytochrome P450 2C9 (Homo sapiens, UniProt P11712). Briefly: Inhibition of CYP2C9. In kind it is ADME.
Data set [17] in a line: AUC in Wistar rat at 10 mg/kg, po. Set-up: dose 10 mg/kg, route oral. Particulars: plasma. The class given is ADME, organism-based. In a few lines: (§2)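 Male Wistar rats, 3 animals per experiment; intravenous dose 1 mg/kg and oral dose 10 mg/kg, each given as a solution.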
A short description of data set [18]: Clearance in Wistar rat at 1 mg/kg, iv and 10 mg/kg, po. Particulars: in vivo. The class given is ADME, organism-based. In a few lines:
as §2

The nature of data set [19]: Volume of distribution at steady state in Wistar rat at 1 mg/kg, iv and 10 mg/kg, po. In kind it is ADME, organism-based. Particulars: in vivo, read-out: Vdss. In a few lines:
as §2

Data set [20] can be described thus: Half life in Wistar rat at 1 mg/kg, iv and 10 mg/kg, po. The class given is ADME, organism-based. Conditions: in vivo. A digest of the protocol: as §2
Data set [21] is described as follows: Oral bioavailability in Wistar rat at 10 mg/kg. The class given is ADME, organism-based. Conditions: in vivo. In a few lines: as §2

Converted amounts (≈) assume the structure as drawn. Some results are limits rather than exact numbers.

T4 sequence (P08684 whole entry): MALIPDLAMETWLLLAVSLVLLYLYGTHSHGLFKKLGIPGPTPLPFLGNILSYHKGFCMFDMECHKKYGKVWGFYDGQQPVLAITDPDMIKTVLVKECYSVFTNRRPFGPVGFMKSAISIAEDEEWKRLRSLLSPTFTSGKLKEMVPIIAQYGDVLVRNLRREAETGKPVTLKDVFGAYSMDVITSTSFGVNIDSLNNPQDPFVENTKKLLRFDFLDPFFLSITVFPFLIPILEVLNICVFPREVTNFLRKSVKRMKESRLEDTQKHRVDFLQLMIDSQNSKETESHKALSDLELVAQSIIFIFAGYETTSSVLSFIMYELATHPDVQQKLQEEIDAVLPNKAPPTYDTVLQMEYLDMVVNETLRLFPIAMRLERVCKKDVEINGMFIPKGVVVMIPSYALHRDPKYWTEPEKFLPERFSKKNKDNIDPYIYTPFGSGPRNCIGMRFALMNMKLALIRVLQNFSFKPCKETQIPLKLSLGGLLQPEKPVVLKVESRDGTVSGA
Chain of Cytochrome P450 2C9 (P11712 whole entry): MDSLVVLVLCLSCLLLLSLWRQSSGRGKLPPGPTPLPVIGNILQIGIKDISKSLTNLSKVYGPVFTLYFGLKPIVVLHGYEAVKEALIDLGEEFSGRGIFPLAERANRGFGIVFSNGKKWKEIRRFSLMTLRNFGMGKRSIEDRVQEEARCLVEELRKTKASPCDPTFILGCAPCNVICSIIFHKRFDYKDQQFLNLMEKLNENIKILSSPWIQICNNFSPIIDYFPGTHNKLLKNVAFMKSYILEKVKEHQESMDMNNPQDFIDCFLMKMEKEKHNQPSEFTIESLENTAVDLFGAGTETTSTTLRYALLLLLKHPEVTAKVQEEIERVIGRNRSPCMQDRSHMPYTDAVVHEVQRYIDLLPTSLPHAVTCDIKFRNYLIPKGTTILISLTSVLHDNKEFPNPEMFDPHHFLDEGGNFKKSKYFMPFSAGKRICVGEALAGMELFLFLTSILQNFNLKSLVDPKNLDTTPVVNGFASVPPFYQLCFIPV

For `COc1ccc(C(C)=O)cc1CSc1nc2cc(F)ccc2n1CC(=O)O`, the IC50 is 0.002 µM in [1]; 0.005 µM in data set [2]; 0.014 µM in [3]; over 10 µM in data set [4]; over 25 µM on Thromboxane A2 receptor; over 50 µM on Cytochrome P450 2D6. The values for the IC50 on Cytochrome P450 3A4 [15], against Cytochrome P450 3A4 [16] and at Cytochrome P450 2C9 were 10 µM, 15 µM and over 50 µM, respectively. This molecule came in with a logD in [5] of -0.8. Also, the values for the solubility in data set [6], in [7] and in [8] were 484 µg/mL (≈ 1250 µM), 399 µg/mL (≈ 1030 µM) and 583 µg/mL (≈ 1500 µM), respectively. For the same molecule, the remaining at 1 h in data set [9] is 95%. For the same molecule, the remaining at 4 h in data set [10] and in [11] was 100% in each case. The microsomal CLint is 60 µL/min/mg in data set [12] and 13 µL/min/mg in data set [13]. For the same molecule, the hepatocyte CLint in [14] was determined as 20 µL/min/1e6 cells. The molecule further yielded an AUC in [17] of 919 ng·h/mL. The clearance in data set [18] was 36 mL/min/kg. For the same molecule, the Vd in data set [19] is 1.2 L/kg. In addition, the half-life in data set [20] was 0.9 h. Further, the bioavailability in [21] came to 19%.

On to `CCCCNC(=O)c1ccc(OC)c(CSc2nc3cc(F)ccc3n2CC(=O)O)c1`, for which the IC50 in data set [1] is 0.016 µM; in data set [2], 0.015 µM; in data set [3], 0.081 µM; in [4] it was over 10 µM; against Cytochrome P450 2D6 it was over 50 µM; at Cytochrome P450 3A4 [15], 4 µM. Further, the IC50 at Cytochrome P450 3A4 [16] came out at 7 µM; against Cytochrome P450 2C9, 6 µM. Also, the logD in data set [5] came to 0.1. Further, the solubility in data set [6] is 670 µg/mL (≈ 1500 µM); in [7], 719 µg/mL (≈ 1610 µM); in data set [8], over 750 µg/mL. In addition, the remaining at 1 h in [9] was 94%. Also, the remaining at 4 h in data set [10] is 78%; in [11] it was 100%. The figures for the microsomal CLint in data set [12] and in data set [13] were 60 µL/min/mg and 7 µL/min/mg, respectively. In data set [14], the hepatocyte CLint is 6 µL/min/1e6 cells.

In the case of `COc1ccc(C(C)=O)cc1CSc1nc2ccccc2n1CC(=O)O`, the IC50 in data set [1] was 0.008 µM; in data set [2], 0.025 µM; in [3], 0.002 µM; in data set [4], over 10 µM; on Thromboxane A2 receptor, over 25 µM; on Cytochrome P450 2D6, over 50 µM. Further, the IC50 at Cytochrome P450 3A4 [15] was 37 µM; against Cytochrome P450 3A4 [16], over 50 µM; against Cytochrome P450 2C9, 24 µM. In data set [5], this molecule returned a pH-dependent lipophilicity (logD) of -1.1. Further, the solubility amounted to 575 µg/mL (≈ 1550 µM) in [6], 602 µg/mL (≈ 1630 µM) in data set [7] and 583 µg/mL (≈ 1570 µM) in data set [8]. For the same molecule, the remaining at 1 h in data set [9] is 92%. For the same molecule, the remaining at 4 h in data set [10] and in [11] was 100% throughout. For the same molecule, the microsomal CLint in data set [12] is 17 µL/min/mg. Also, the hepatocyte CLint in data set [14] came out at 10 µL/min/1e6 cells. The AUC in data set [17] turned out to be 2360 ng·h/mL. The same molecule came in with a clearance in data set [18] of 20 mL/min/kg. The Vd in [19] amounted to 1.1 L/kg. In addition, in data set [20], the half-life was 2.5 h. For the same molecule, the bioavailability in data set [21] turned out to be 27%.
